Data on 23 compounds can be found in ChEMBL document CHEMBL1144264, “Structure-activity relationship studies on ortho-substituted cinnamic acids, a new class of selective EP(3) antagonists” (Bioorg Med Chem Lett, 2005).

The target in data set [1] is T1, Prostaglandin E2 receptor EP1 subtype (Homo sapiens, UniProt P34995).
T1 sequence (P34995 whole entry): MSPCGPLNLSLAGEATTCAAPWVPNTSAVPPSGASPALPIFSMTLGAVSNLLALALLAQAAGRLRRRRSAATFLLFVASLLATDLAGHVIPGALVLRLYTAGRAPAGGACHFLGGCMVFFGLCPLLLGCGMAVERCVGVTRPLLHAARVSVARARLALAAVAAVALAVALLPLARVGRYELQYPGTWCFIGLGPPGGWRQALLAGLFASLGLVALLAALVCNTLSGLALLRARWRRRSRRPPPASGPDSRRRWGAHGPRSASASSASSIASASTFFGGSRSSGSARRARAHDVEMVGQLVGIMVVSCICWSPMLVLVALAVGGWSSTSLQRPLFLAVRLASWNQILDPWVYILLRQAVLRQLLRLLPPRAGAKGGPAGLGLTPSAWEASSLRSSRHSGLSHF
Description: Binding affinity for human prostanoid EP1 receptor.

For data set [2], the target named is Prostaglandin E2 receptor EP2 subtype (Homo sapiens, UniProt P43116). Description: Binding affinity for human prostanoid EP2 receptor.
Chain of Prostaglandin E2 receptor EP2 subtype (P43116 whole entry): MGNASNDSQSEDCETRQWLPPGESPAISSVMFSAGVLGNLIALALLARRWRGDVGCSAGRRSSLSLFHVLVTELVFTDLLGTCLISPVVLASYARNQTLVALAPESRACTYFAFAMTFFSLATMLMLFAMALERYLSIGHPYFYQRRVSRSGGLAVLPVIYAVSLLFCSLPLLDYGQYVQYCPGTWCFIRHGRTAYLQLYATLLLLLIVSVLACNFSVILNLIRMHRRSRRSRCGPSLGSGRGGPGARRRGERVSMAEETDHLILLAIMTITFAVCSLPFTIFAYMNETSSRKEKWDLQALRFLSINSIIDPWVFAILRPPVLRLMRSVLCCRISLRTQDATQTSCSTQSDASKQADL
For data set [3], the target named is T2, Prostaglandin E2 receptor EP3 subtype (Homo sapiens, UniProt P43115).
T2 sequence (P43115 whole entry): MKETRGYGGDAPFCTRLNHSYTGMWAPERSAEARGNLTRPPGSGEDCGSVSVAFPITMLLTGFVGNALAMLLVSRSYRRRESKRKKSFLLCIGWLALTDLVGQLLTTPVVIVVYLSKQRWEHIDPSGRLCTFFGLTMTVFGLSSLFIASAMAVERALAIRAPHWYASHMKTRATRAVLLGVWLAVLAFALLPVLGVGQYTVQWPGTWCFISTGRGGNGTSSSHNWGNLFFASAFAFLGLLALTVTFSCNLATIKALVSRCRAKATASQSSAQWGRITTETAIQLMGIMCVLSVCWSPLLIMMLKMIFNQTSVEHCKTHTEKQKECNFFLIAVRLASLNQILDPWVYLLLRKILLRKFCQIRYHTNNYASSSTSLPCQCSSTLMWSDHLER
Description: Binding affinity for human prostanoid EP3 receptor.

In data set [4] the target is Prostaglandin E2 receptor EP4 subtype (Homo sapiens, UniProt P35408). Description: Binding affinity for human prostanoid EP4 receptor.
Chain of Prostaglandin E2 receptor EP4 subtype (P35408 whole entry): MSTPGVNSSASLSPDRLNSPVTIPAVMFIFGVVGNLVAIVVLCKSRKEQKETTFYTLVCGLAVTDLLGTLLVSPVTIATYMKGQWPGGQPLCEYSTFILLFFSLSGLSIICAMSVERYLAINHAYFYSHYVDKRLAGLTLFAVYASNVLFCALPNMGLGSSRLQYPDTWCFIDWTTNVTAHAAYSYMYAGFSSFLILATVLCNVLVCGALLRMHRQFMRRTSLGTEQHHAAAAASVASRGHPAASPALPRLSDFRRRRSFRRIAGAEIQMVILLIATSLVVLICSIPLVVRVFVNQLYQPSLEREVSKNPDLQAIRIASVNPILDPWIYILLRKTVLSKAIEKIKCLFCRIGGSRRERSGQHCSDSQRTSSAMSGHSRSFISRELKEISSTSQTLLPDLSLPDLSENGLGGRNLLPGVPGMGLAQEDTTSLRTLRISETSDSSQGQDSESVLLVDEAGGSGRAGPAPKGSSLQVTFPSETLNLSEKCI
Data set [5] is described as follows: Bioavailability in rat (dose 10 mg/kg p.o. and 5 mg/kg i.v.) (dosed as sodium salt). To be noted: in vivo, po. It counts as ADME, organism-based. An outline of the steps:
(§1)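 Male Sprague–Dawley rats, 300–400 g. Oral bioavailability, clearance (mL/min/kg), Cmax (µM, with time of peak) and half-life derived from plasma profiles.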

Data set [6] is described as follows: Maximum concentration in rats after 10 mg/kg peroral and 5 mg/kg intravenous administration as sodium salts. It counts as ADME, organism-based. To be noted: rat, in vivo, po. An outline of the steps:
as §1

Data set [7] concerns HEK293. Description: Stimulation of c-AMP production in HEK (EBNA) cells was determined by c-AMP assay. To be noted: Homo sapiens.
Data set [8] is described as follows: Clearance in rats after 10 mg/kg peroral and 5 mg/kg intravenous administration as sodium salts. It counts as ADME, organism-based. The conditions noted are these: rat, in vivo. An outline of the steps: as §1
A short description of data set [9]: Half life in rats after 10 mg/kg peroral and 5 mg/kg intravenous administration as sodium salts. To be noted: rat, in vivo. It counts as ADME, organism-based. In outline:
as §1

Data set [10] concerns HEK293. Description: Inhibition of c-AMP production in HEK (EBNA) cells was determined by c-AMP assay. It counts as functional, HEK293-EBNA. To be noted: Homo sapiens. An outline of the steps: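 Functional cAMP read-out in HEK (EBNA) cells expressing the receptor: antagonism scored as reversal of EP3-mediated inhibition of cAMP production; EP2 activity scored as stimulation of cAMP production.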

Usually Ki stands for a measure of affinity in units of concentration, obtained from inhibition or displacement. Read a high Ki as weaker binding. Usually bioavailability stands for the share of a dose that reaches the circulation, judged against a reference dose that is usually intravenous. As a reminder, the Cmax is the peak of the concentration-time curve. The half-life is the time in which the quantity being followed falls by half.

Turning to `Cc1cccc(/C=C/Cc2cccc(/C=C/C(=O)O)c2)c1OCc1ccccc1.Cc1cccc(C/C=C/c2cccc(/C=C/C(=O)O)c2)c1OCc1ccccc1`, the Ki in data set [1] is 21000 nM; in [2] it was 630 nM; in [3] it was 2000 nM; in data set [4], 3100 nM.

With `Cc1cccc(/C=C/Cc2ccc(/C=C/C(=O)O)cc2)c1OCc1ccccc1.Cc1cccc(C/C=C\c2ccc(/C=C/C(=O)O)cc2)c1OCc1ccccc1`, the Ki in data set [1] is over 30000 nM; in data set [2], 1700 nM; in [3] it was 2900 nM; in data set [4] it was 5500 nM.

Take `O=C(O)/C=C/c1ccccc1/C=C/c1ccccc1OCc1ccccc1`: the Ki in [1] turned out to be 45000 nM; in data set [2], 8 nM; in [3], 1400 nM; in data set [4], 2800 nM. For the same compound, the bioavailability in data set [5] is 17%. The Cmax in data set [6] was found to be 1.7 µM. Also, the Kb in data set [7] turned out to be 3 nM. For the same compound, the clearance in [8] amounted to 16 mL/min/kg. In [9], the half-life was 2 h.

As to `Cc1cccc(CCCc2ccccc2CCC(=O)O)c1OCc1ccccc1`, the Ki in [1] was determined as 23000 nM; in data set [2] it was 940 nM; in data set [3] it was 65 nM; in data set [4], 440 nM.

Take `Cc1cccc(/C=C/Cc2ccccc2/C=C/C(=O)O)c1OCc1ccccc1.Cc1cccc(C/C=C/c2ccccc2/C=C/C(=O)O)c1OCc1ccccc1` (stereo in doubt; 2a): the Ki turned out to be 550 nM in [2], 13 nM in data set [3] and 1200 nM in data set [4].

In [10], `Cc1cccc(/C=C/Cc2ccccc2/C=C/C(=O)O)c1OCc1ccccc1` had a Kb of 17 nM.

As to `Cc1cccc(/C=C/Cc2ccccc2/C=C/C(=O)O)c1OCc1ccc(F)cc1`, the Ki in [1] stood at 17000 nM; in [2], 4100 nM; in data set [3] it was 7 nM; in [4], 2400 nM. In data set [10], this compound showed a Kb of 4 nM.

`CC(=O)c1ccc(OCc2ccccc2)c(/C=C/Cc2ccccc2/C=C/C(=O)O)c1.CC(=O)c1ccc(OCc2ccccc2)c(C/C=C/c2ccccc2/C=C/C(=O)O)c1`: the inhibitory constant (Ki) in data set [1] worked out at 2800 nM; in data set [2], 8700 nM; in data set [3], 260 nM; in data set [4], 830 nM.

On to `Cc1cccc(/C=C/Cc2ccccc2CC(=O)O)c1OCc1ccccc1.Cc1cccc(C/C=C/c2ccccc2CC(=O)O)c1OCc1ccccc1`, for which the inhibition constant (Ki) is 21000 nM in data set [1], 2900 nM in [2], 3400 nM in data set [3] and 4300 nM in data set [4].

Take `O=C(O)/C=C/c1ccccc1/C=C/Cc1cccc(CO)c1OCc1c(Cl)cccc1Cl.O=C(O)/C=C/c1ccccc1C/C=C/c1cccc(CO)c1OCc1c(Cl)cccc1Cl`: the Ki in [1] came to 7100 nM; in [2] it was 2500 nM; in [3], 13 nM; in data set [4] it was 740 nM.

Regarding `Cc1cccc(/C=C/Cc2ccccc2/C=C/C(=O)O)c1OCc1ccccc1.Cc1cccc(C/C=C/c2ccccc2/C=C/C(=O)O)c1OCc1ccccc1` (stereo in doubt; 2a/3a), the Ki in data set [1] is 19000 nM; in data set [2], 860 nM; in data set [3] it was 9 nM; in data set [4], 2000 nM. Further, in data set [10], the Kb was found to be 32 nM. Further, the bioavailability in [5] was 97%. For the same compound, the highest concentration (Cmax) in [6] was 22 µM. In addition, the clearance in [8] was 10 mL/min/kg. In addition, the half-life in data set [9] was 2 h.

For the compound `Cc1cccc(/C=C/Cc2ccccc2/C=C/C(=O)O)c1O`, the Ki in data set [1] came out at 68000 nM; in data set [2] it was 7300 nM; in data set [3] it was 10 nM; in [4], 1600 nM. The Kb in data set [10] came out at 28 nM.

Regarding `COc1cccc(CCCc2ccccc2/C=C/C(=O)O)c1OCc1ccccc1`, the Ki in data set [1] was over 9000 nM; in [2], 1100 nM; in data set [3], 19 nM; in data set [4], 4300 nM. The compound also returned a Kb in data set [10] of 29 nM.

Take `Cc1cccc(CCCc2ccccc2/C=C/C(=O)O)c1OCc1ccccc1`: the Ki is over 10000 nM in data set [1], 380 nM in data set [2], 13 nM in data set [3] and 2900 nM in [4]. The same compound returned a Kb in data set [10] of 38 nM.

Regarding `O=C(O)/C=C/c1ccccc1/C=C/Cc1cccc(OCc2ccccc2)c1.O=C(O)/C=C/c1ccccc1C/C=C\c1cccc(OCc2ccccc2)c1`, the Ki came to 14000 nM in [1], 18 nM in data set [2], 50 nM in data set [3] and 450 nM in [4]. The compound further displayed a Kb in data set [10] of 62 nM.

For the compound `Cc1cccc(C(O)/C=C/c2ccccc2/C=C/C(=O)O)c1OCc1c(Cl)cccc1Cl` (configuration not stated), the Ki in [1] came out at 13000 nM; in data set [2] it was 3900 nM; in [3], 9 nM; in data set [4], 1000 nM. For the same compound, in [10], the Kb turned out to be 30 nM.

On to `Cc1cccc(/C=C/C(O)c2ccccc2/C=C/C(=O)O)c1OCc1c(Cl)cccc1Cl` (configuration not stated), for which the Ki in data set [1] was 3000 nM; in data set [2], 2100 nM; in data set [3], 10 nM; in [4], 930 nM. For the same compound, in data set [10], the Kb is 30 nM.

`Cc1cccc(/C=C/Cc2ccccc2/C=C/C(=O)O)c1OCc1c(Cl)cccc1Cl`: the Ki in [1] worked out at 6700 nM; in data set [2], 5400 nM; in data set [3] it was 3 nM; in data set [4], 620 nM. In addition, in data set [10], the Kb stood at 6 nM. Besides, in [5], the bioavailability was found to be 74%. The Cmax in data set [6] came to 25 µM. The clearance in data set [8] is 5.8 mL/min/kg. The half-life in data set [9] was 2 h.

For `O=C(O)/C=C/c1ccccc1/C=C/Cc1ccccc1.O=C(O)/C=C/c1ccccc1C/C=C/c1ccccc1`, the Ki in data set [1] was over 100000 nM; in [2] it was 1400 nM; in data set [3], 100 nM; in [4] it was 4400 nM.

Consider `Cc1cccc(/C=C\Cc2ccccc2C(=O)O)c1OCc1ccccc1.Cc1cccc(C/C=C/c2ccccc2C(=O)O)c1OCc1ccccc1`, for which the Ki came out at 16000 nM in data set [1], 7100 nM in data set [2], 2700 nM in [3] and 5700 nM in data set [4].

Regarding `COc1cc(/C=C\Cc2ccccc2/C=C/C(=O)O)ccc1OCc1ccccc1.COc1cc(C/C=C/c2ccccc2/C=C/C(=O)O)ccc1OCc1ccccc1`, the Ki in data set [1] was over 20000 nM; in data set [2], 750 nM; in data set [3] it was 8 nM; in data set [4], 610 nM. The compound further registered a Kb in data set [10] of 6 nM.

As for `COc1ccc(/C=C/Cc2ccccc2/C=C/C(=O)O)cc1.COc1ccc(C/C=C/c2ccccc2/C=C/C(=O)O)cc1`, the Ki in [1] is over 100000 nM; in [2], 2500 nM; in [3] it was 68 nM; in [4], 6200 nM.

Turning to `O=C(O)/C=C/c1ccccc1/C=C/Cc1ccccc1OCc1ccccc1.O=C(O)/C=C/c1ccccc1C/C=C\c1ccccc1OCc1ccccc1`, the Ki in data set [1] is 24000 nM; in data set [2], 680 nM; in data set [3] it was 25 nM; in data set [4], 1000 nM. Also, the Kb in [10] is 50 nM.
